In article PMC3716464 (Angewandte Chemie (International ed. in English), 2009):

Tested on: b(h)CAII
Assay: dot blot detection of b
Assay type: binding, bovine; human
Conditions: biligand in 0.1% serum, compared with triligand in 10% porcine serum
Method in brief: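 Dot blot with the test peptide as capture agent for b(h)CAII in 10% porcine serum, varying protein amount to find the detection limit. For comparison, the biligand anchor served as capture agent in 0.1% serum.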

C#CC[C@@H](N)C(=O)N[C@H](CCCCN)C(=O)N[C@H](Cc1c[nH]c2ccccc12)C(=O)N[C@H](CC(C)C)C(=O)N[C@H](Cc1c[nH]c2ccccc12)C(=O)NCC(=O)N[C@H](CC(C)C)C(=O)N[C@@H](CCCCn1cc(C[C@@H](NC(=O)[C@@H](CCCCN)NC(=O)[C@@H](Cc2ccccc2)NC(=O)[C@@H](Cc2c[nH]c3ccccc23)NC(=O)[C@@H](CC(C)C)NC(=O)[C@@H](CCCCN)NC(=O)[C@H](N)CC(C)C)C(N)=O)nn1)C(N)=O [(D-Pra)-kwlwGl-Tz1-kfwlkl]
reduction in sensitivity (biligand anchor as capture agent versus triligand): more than 10 fold
